pKi: −log10 of the molar value.
Legend:
[1] = molecular target: T1, Adenosine deaminase (Bos taurus, UniProt P56658); test: Inhibitory constant against adenosine deaminase in 0.05 M sodium phosphate buffer at pH 7.0, was determined before heating
T1 sequence (P56658 whole entry): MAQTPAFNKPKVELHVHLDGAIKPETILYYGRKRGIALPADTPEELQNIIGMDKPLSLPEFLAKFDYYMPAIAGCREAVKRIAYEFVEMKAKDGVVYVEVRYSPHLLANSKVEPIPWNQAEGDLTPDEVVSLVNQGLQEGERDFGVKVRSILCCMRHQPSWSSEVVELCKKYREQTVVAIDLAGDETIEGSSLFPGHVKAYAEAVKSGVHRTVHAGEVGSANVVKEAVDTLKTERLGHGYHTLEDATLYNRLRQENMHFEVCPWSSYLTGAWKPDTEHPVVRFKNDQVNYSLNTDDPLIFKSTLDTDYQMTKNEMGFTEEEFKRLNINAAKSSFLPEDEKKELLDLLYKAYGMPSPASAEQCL

[2] = molecular target: T1, Adenosine deaminase; test: Inhibitor constant against adenosine deaminase in 0.05 M sodium phosphate buffer at pH 7.0, was determined after heating to 100 degrees celsius
Method in brief: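 Dialdehyde pre-heated as an aqueous phosphate-buffer solution at 100 °C (about 1 h). Adenosine deaminase (0.25 unit) added to buffered adenosine (30–70 μM) plus dialdehyde (3-190 μM) in 0.05 M sodium phosphate, pH 7.0, 25 °C. Absorbance change at 265 nm followed. At least five substrate and two inhibitor levels used. Ki from Lineweaver–Burk plots, least-squares lines.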

[3] = molecular target: T1, Adenosine deaminase; test: Inhibitory constant against adenosine deaminase in 0.05 M sodium phosphate buffer at pH 7.0 was determined before heating
[4] = molecular target: T1, Adenosine deaminase; test: Inhibitor constant against adenosine deaminase in 0.05 M sodium phosphate buffer at pH 7.0 was determined after heating to 100 degrees celsius
Method in brief: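 Dialdehyde heated at 100 °C in aqueous phosphate buffer before testing. Adenosine deaminase (0.25 unit) added to buffered adenosine (30–70 μM, at least five levels) with dialdehyde (3–190 μM, two levels). Rate of absorbance change at 265 nm followed at 25 °C, 0.05 M sodium phosphate, pH 7.0. Ki from Lineweaver–Burk plots fitted by Wilkinson least squares.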

SMILES | pKi [1] | pKi [2] | pKi [3] | pKi [4]
Nc1ncnc2c1ncn2[C@@H](C=O)O[C@@H](C=O)CO | 3.28 | 5.30 | – | –
C=C(C=O)OC(C=O)n1cnc2c(N)ncnc21 (centres undefined) | – | – | 5.40 | –
Nc1ncnc2c1ncn2[C@H](C=O)O[C@@H](C=O)CO | 3.51 | – | – | 5.10
Nc1ncnc2c1ncn2[C@@H](C=O)OCC=O | – | – | 4.34 | 4.52
Nc1ncnc2c1ncn2[C@H](C=O)OCC=O | – | – | 3.11 | 3.10
CC(O)[C@H](C=O)OC(C=O)n1cnc2c(N)ncnc21 (single isomer, unassigned) | – | – | – | 4.68
CC(O)[C@@H](C=O)OC(C=O)n1cnc2c(N)ncnc21 (single isomer, unassigned; 7) | – | – | – | 4.62
CC(O)[C@@H](C=O)OC(C=O)n1cnc2c(N)ncnc21 (single isomer, unassigned; 10) | – | – | 3.82 | 4.70
C[C@@H](C=O)O[C@@H](C=O)n1cnc2c(N)ncnc21 (stereo in doubt; 4) | – | – | 4.55 | 4.52
CC(O)[C@H](C=O)O[C@@H](C=O)n1cnc2c(N)ncnc21 (stereo in doubt; 8) | – | – | – | 4.16
CC(O)[C@H](C=O)O[C@@H](C=O)n1cnc2c(N)ncnc21 (stereo in doubt; 9) | – | – | – | 4.42
C[C@@H](C=O)O[C@@H](C=O)n1cnc2c(N)ncnc21 (stereo in doubt; 13) | – | – | 3.80 | 4.00
